Values after ≈ are worked out from the molar mass of the structure shown. Active and inactive are the calls of the source. No cut-off for these calls is given here.
What was measured:
[1] = tested on: Mus musculus; assay: Toxicity in po dosed nude mouse xenografted with human SGC7901 cells assessed as loss of body weight at 50 and 100 mg/kg, po qd for 23 days; type: organism-based, SGC-7901; conditions: in vivo, 552 h
Method in brief: (§1)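 Female nude mice (8 weeks) bearing s.c. SGC7901 tumours (10 million cells injected) of about 40 mm³. Given 0.5% CMCNA vehicle or 50 or 100 mg/kg/day orally for 23 consecutive days. Observed daily. Body weights monitored for the duration of the study.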

[2] = Cytotoxicity against human SW620 cells assessed as inhibition of cell proliferation incubated for 72 hrs by MTS assay; type: functional, cell-based; conditions: SW-620, 72 h
Method in brief: (§2)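 Cells in RPMI-1640 with 10% heat-inactivated FBS at 37°C, 5% CO2. Seeded at 4000 cells/well in triplicate and attached overnight. Exposed to various concentrations for 72 h. MTS added for a further 4 h; absorbance at 490 nm. IC50 = concentration for 50% growth inhibition, as mean ± SEM of three independent tests.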

[3] = Cytotoxicity against human MGC803 cells assessed as inhibition of cell proliferation incubated for 72 hrs by MTS assay; type: functional, cell-based; conditions: MGC-803, 72 h; method in brief: as §2
[4] = Cytotoxicity against human SGC7901 cells assessed as inhibition of cell proliferation at 10 uM incubated for 72 hrs by MTS assay; type: functional; conditions: SGC-7901, 72 h
Method in brief: (§3)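 Single-concentration MTS screen at 10 μM. Cells in RPMI-1640 with 10% FBS, seeded at 4000 cells/well in triplicate, attached overnight, then exposed for 72 h at 37°C, 5% CO2. MTS for 4 h; absorbance 490 nm. Reported as % inhibition.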

[5] = Cytotoxicity against human MGC803 cells assessed as inhibition of cell proliferation at 10 uM incubated for 72 hrs by MTS assay; type: functional; conditions: MGC-803, 72 h; method in brief: as §3
[6] = tested on: SGC-7901; assay: Antitumor activity against human SGC7901 cells xenografted in po dosed nude mouse assessed as decrease in tumor weight administered as once daily for 23 days; type: functional, organism-based
Method in brief: (§4)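 SGC7901 xenograft: female nude mice, 8 weeks old, given 10 million cells s.c. At about 40 mm³, randomized to 0.5% CMCNA vehicle or oral daily doses for 23 consecutive days. Calipers every 2 days; volume = π/6 × large diameter × (small diameter)². %ΔT/ΔC determined. Tumours weighed after sacrifice on the final day. Mean ± SEM; Student's t-test.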

[7] = Antitumor activity against human SGC7901 cells xenografted in nude mouse at 100 mg/kg, po qd for 23 days; type: functional; conditions: SGC-7901, po, 552 h; method in brief: as §4
[8] = Cytotoxicity against human SW620 cells assessed as inhibition of cell proliferation at 10 uM incubated for 72 hrs by MTS assay; type: functional; conditions: SW-620, 72 h; method in brief: as §3
[9] = tested on: CT26; assay: Cytotoxicity against mouse CT26 cells assessed as inhibition of cell proliferation incubated for 72 hrs by MTS assay; type: functional, cell-based; conditions: CT26, 72 h; method in brief: as §2
[10] = tested on: SGC-7901; assay: Induction of apoptosis in human SGC7901 at 10 uM incubated for 30 hrs by PI and Annexin V-FITC-based flow cytometric analysis; type: functional
Method in brief: (§5)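 SGC7901 cells grown to 80% confluency in 6-well plates, then treated 30 h with 2.5, 5 or 10 μM. DMSO negative control. Cells washed in ice-cold PBS and stained with FITC-Annexin V and PI in binding buffer. Read by flow cytometry: UR = necrotic/late apoptotic, LR = early apoptotic. Three separate experiments.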

[11] = tested on: SGC-7901; assay: Induction of apoptosis in human SGC7901 cells assessed as decrease in BCL2 expression at 2.5 to 10 uM incubated for 24 hrs by immunoblotting; type: functional, cell-based
Method in brief: (§6)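 SGC7901 cells treated 24 h at 2.5, 5 or 10 μM. Lysed on ice for 30 min; 60 µg protein run on 10% SDS-PAGE and transferred to PVDF. Blocked in 5% milk. Primary antibodies (cleaved PARP, pro-caspase-3, Bcl-2) overnight at 4°C, HRP secondary 1:300 for 1 h at room temperature. ECL detection. Three experiments.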

[12] = Cytotoxicity against human SGC7901 cells assessed as inhibition of cell proliferation incubated for 72 hrs by MTS assay; type: functional, cell-based; conditions: SGC-7901, 72 h; method in brief: as §2
[13] = tested on: Mus musculus; assay: Toxicity in po dosed nude mouse xenografted with human SGC7901 cells assessed as drug tolerability by measuring clinical parameters at 50 and 100 mg/kg, po qd for 23 days; type: organism-based, SGC-7901; conditions: in vivo, 552 h; method in brief: as §1
[14] = tested on: SGC-7901; assay: Induction of apoptosis in human SGC7901 cells assessed as necrotic cells and late apoptotic cells incubated for 30 hrs by PI and Annexin V-FITC-based flow cytometric analysis; type: functional, cell-based; method in brief: as §5
[15] = tested on: CT26; assay: Cytotoxicity against mouse CT26 cells at 10 uM assessed as inhibition of cell proliferation incubated for 72 hrs by MTS assay; type: functional; conditions: CT26, 72 h; method in brief: as §3
[16] = Solubility of compound in water
[17] = Cytotoxicity against human GES-1 cells assessed as inhibition of cell proliferation incubated for 72 hrs by MTS assay; type: functional, cell-based; conditions: GES1, 72 h; method in brief: as §2
[18] = tested on: SGC-7901; assay: Induction of apoptosis in human SGC7901 cells assessed as decrease in procaspase-3 fragments at 2.5 to 10 uM incubated for 24 hrs by immunoblotting; type: functional, cell-based; method in brief: as §6
[19] = tested on: SGC-7901; assay: Antitumor activity against human SGC7901 cells xenografted in nude mouse assessed as decrease cell proliferation at 50 and 100 mg/kg, po qd for 23 days by Ki67 staining-based immunohistochemistry; type: functional, organism-based
Method in brief: (§7)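 Female nude mice, eight weeks old, injected s.c. with 10 million SGC7901 cells. At about 40 mm³, randomized to 0.5% CMCNA vehicle or daily oral dosing for 23 consecutive days. Tumour halves fixed in 4% paraformaldehyde. 5 μm sections, citrate antigen retrieval. Primary antibody overnight at 4°C (anti-Ki67 1:50, cleaved caspase-3 1:100), then HRP secondary 1:100 for 2 h at 37°C. DAB stain, hematoxylin counterstain.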

[20] = tested on: SGC-7901; assay: Induction of apoptosis in human SGC7901 cells assessed as increase in cleaved PARP incubated for 24 hrs by immunoblotting; type: functional, cell-based; method in brief: as §6
[21] = tested on: SGC-7901; assay: Antitumor activity against human SGC7901 cells xenografted in nude mouse assessed as increase in cleaved caspase-3 at 50 and 100 mg/kg, po qd for 23 days by DAB substrate-chromogen staining-based immunohistochemistry; type: functional, organism-based; method in brief: as §7

COc1ccccc1/C=C/C(=O)/C=C/c1ccc(OCCCN2CCOCC2)c(OC)c1
Activity [1]: Non-toxic
IC50 [2]: 1.22 µM
IC50 [3]: 2.18 µM
inhibition at 10 µM [4]: 75.3%
inhibition at 10 µM [5]: 80.3%
inhibition [6]: Dose-dependent effect
inhibition in vivo at 100 mg/kg [7]: 48%
inhibition at 10 µM [8]: 105%
IC50 [9]: 2.56 µM
Activity [10]: 50%
Activity [11]: Active
IC50 [12]: 1.91 µM
Activity [13]: Non-toxic
Activity [14]: Dose-dependent effect
inhibition at 10 µM [15]: 104%
solubility [16]: 21.2 µg/mL (≈ 48.5 µM)
IC50 [17]: 2.62 µM
Activity [18]: Active
Activity [19]: Active
Activity [20]: Dose-dependent effect
Activity [21]: Active

COc1cc(/C=C2\CC/C(=C\c3ccc(OCCCn4ccnc4)c(OC)c3)C2=O)ccc1OCCCn1ccnc1
IC50 [2]: 0.95 µM
IC50 [3]: 2.46 µM
inhibition at 10 µM [4]: 76.8%
inhibition at 10 µM [5]: 16.3%
inhibition at 10 µM [8]: 93.5%
IC50 [9]: 0.36 µM
IC50 [12]: 0.89 µM
inhibition at 10 µM [15]: 101%
solubility [16]: 3.63 µg/mL (≈ 6.38 µM)
IC50 [17]: 7.09 µM

CCN(CC)CCCOc1ccc(/C=C2\CCC/C(=C\c3ccc(OCCCN(CC)CC)c(OC)c3)C2=O)cc1OC
IC50 [2]: 0.99 µM
IC50 [3]: 1.72 µM
inhibition at 10 µM [4]: 78%
inhibition at 10 µM [5]: 80.4%
inhibition at 10 µM [8]: 82.6%
IC50 [9]: 2.06 µM
Activity [11]: Active
IC50 [12]: 1.7 µM
Activity [14]: Dose-dependent effect
inhibition at 10 µM [15]: 91.9%
solubility [16]: 21.6 µg/mL (≈ 36.5 µM)
IC50 [17]: 3.45 µM
Activity [18]: Active
Activity [20]: Dose-dependent effect

COc1cc(/C=C2\CC/C(=C\c3ccc(OCCCN4CCCCC4)c(OC)c3)C2=O)ccc1OCCCN1CCCCC1
IC50 [2]: 0.39 µM
IC50 [3]: 0.68 µM
inhibition at 10 µM [4]: 84.2%
inhibition at 10 µM [5]: 86.6%
inhibition at 10 µM [8]: 83.8%
IC50 [9]: 0.18 µM
IC50 [12]: 0.44 µM
inhibition at 10 µM [15]: 91.9%
solubility [16]: 4.11 µg/mL (≈ 6.82 µM)
IC50 [17]: 0.67 µM

COc1cc(/C=C/C(=O)/C=C/c2cccc(OC)c2OC)ccc1OCCCN1CCOCC1
IC50 [2]: 1.02 µM
IC50 [3]: 2.49 µM
inhibition at 10 µM [4]: 73.7%
inhibition at 10 µM [5]: 77.6%
inhibition at 10 µM [8]: 82.1%
IC50 [9]: 2.38 µM
IC50 [12]: 1.84 µM
Activity [14]: inactive
inhibition at 10 µM [15]: 88.9%
solubility [16]: 114 µg/mL (≈ 243 µM)
IC50 [17]: 2.77 µM
Activity [18]: Active
Activity [20]: inactive

COc1ccccc1/C=C/C(=O)/C=C/c1ccc(OCCCBr)c(OC)c1
IC50 [2]: 3.53 µM
IC50 [3]: 6.69 µM
inhibition at 10 µM [4]: 74.8%
inhibition at 10 µM [5]: 80.1%
inhibition at 10 µM [8]: 81.5%
IC50 [9]: 6.39 µM
IC50 [12]: 2.84 µM
inhibition at 10 µM [15]: 77.2%
IC50 [17]: 4.11 µM

COc1cc(/C=C2\CCC/C(=C\c3ccc(OCCCn4ccnc4)c(OC)c3)C2=O)ccc1OCCCn1ccnc1
IC50 [2]: 2.79 µM
IC50 [3]: 2.21 µM
inhibition at 10 µM [4]: 85%
inhibition at 10 µM [5]: 88.5%
inhibition at 10 µM [8]: 82.4%
IC50 [9]: 3.59 µM
IC50 [12]: 3.38 µM
inhibition at 10 µM [15]: 90.9%
IC50 [17]: 2.87 µM

COc1cc(/C=C2\CCC/C(=C\c3ccc(OCCCN4CCOCC4)c(OC)c3)C2=O)ccc1OCCCBr
IC50 [2]: 5.64 µM
IC50 [3]: 10.2 µM
inhibition at 10 µM [4]: 61.9%
inhibition at 10 µM [5]: 51.2%
inhibition at 10 µM [8]: 72.7%
IC50 [9]: 10.5 µM
IC50 [12]: 11 µM
inhibition at 10 µM [15]: 65.2%
IC50 [17]: 10 µM

COc1cc(/C=C2\CC/C(=C\c3ccc(OCCCN4CCOCC4)c(OC)c3)C2=O)ccc1OCCCN1CCOCC1
IC50 [2]: 1.49 µM
IC50 [3]: 2.28 µM
inhibition at 10 µM [4]: 86.1%
inhibition at 10 µM [5]: 83.9%
inhibition at 10 µM [8]: 86%
IC50 [9]: 0.39 µM
IC50 [12]: 1 µM
inhibition at 10 µM [15]: 92.5%
IC50 [17]: > 30 µM

COc1cc(/C=C2\CCC/C(=C\c3ccc(OCCCN4CCCCC4)c(OC)c3)C2=O)ccc1OCCCN1CCCCC1
IC50 [2]: 2.49 µM
IC50 [3]: 2.92 µM
inhibition at 10 µM [4]: 82.8%
inhibition at 10 µM [5]: 76.9%
inhibition at 10 µM [8]: 86.9%
IC50 [9]: 2.42 µM
IC50 [12]: 2.32 µM
inhibition at 10 µM [15]: 93.2%
IC50 [17]: 6.35 µM

COc1cc(/C=C2\CC/C(=C\c3ccc(OCCCN4CCCCC4)c(OC)c3)C2=O)ccc1OCCCBr
IC50 [2]: 4.47 µM
IC50 [3]: 7.31 µM
inhibition at 10 µM [4]: 89%
inhibition at 10 µM [5]: 91.4%
inhibition at 10 µM [8]: 84.5%
IC50 [9]: 3.86 µM
IC50 [12]: 5.08 µM
inhibition at 10 µM [15]: 90.2%
IC50 [17]: 7.03 µM
